For assay [1], the target named is T1, Toll-like receptor 7 (Homo sapiens, UniProt Q9NYK1).
T1 sequence (Q9NYK1 whole entry): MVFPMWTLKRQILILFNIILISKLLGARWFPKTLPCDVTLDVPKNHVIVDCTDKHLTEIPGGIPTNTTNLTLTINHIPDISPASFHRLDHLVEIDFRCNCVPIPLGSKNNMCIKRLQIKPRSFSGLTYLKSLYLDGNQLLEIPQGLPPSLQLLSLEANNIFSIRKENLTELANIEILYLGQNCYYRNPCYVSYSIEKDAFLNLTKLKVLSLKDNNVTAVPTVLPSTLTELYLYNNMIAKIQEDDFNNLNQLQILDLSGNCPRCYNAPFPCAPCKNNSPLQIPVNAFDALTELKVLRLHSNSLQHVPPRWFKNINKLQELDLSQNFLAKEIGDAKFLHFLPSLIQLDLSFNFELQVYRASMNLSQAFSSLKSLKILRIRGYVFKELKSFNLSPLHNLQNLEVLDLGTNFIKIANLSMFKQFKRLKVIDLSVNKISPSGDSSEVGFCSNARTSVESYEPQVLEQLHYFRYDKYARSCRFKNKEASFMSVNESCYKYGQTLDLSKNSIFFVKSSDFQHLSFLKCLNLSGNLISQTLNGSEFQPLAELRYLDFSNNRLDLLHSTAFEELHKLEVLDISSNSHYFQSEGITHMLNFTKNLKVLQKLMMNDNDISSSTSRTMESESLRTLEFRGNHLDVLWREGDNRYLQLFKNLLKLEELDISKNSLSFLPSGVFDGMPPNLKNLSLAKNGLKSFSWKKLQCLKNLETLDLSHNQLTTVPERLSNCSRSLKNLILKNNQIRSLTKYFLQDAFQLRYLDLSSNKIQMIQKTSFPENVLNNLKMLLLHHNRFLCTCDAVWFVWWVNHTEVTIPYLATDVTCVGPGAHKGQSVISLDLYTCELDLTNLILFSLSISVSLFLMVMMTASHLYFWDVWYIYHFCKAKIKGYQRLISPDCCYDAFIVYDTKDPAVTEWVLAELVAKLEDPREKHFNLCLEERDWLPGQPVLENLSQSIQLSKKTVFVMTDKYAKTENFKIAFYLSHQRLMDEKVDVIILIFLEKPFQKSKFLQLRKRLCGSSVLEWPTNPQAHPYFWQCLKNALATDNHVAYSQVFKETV
Put plainly: Antagonist activity at TLR7 expressed in HEK293 cells co-transfected with NF-kappaB/sAP gene assessed as inhibition of 1 ug/ml of gardiquimod-induced NF-kappaB activation by reporter gene assay. It is filed as functional, cell-based. A digest of the protocol:
(§1)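 HEK-Blue-7 cells (HEK293 stably carrying TLR7 plus NF-κB/AP-1-driven secreted alkaline phosphatase), kept in selection medium with zeocin and normocin. Seeded at ~10⁵ cells/mL and grown to confluency, then stimulated with gardiquimod 1 μg/mL while serially diluted compounds were added at the same time (highest 250 μM). Incubated overnight; supernatant sAP read with chromogen at 620 nm; duplicates or quadruplicates.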

Another assay deals with T2, Toll-like receptor 8 (Homo sapiens, UniProt Q9NR97).
T2 sequence (Q9NR97 whole entry): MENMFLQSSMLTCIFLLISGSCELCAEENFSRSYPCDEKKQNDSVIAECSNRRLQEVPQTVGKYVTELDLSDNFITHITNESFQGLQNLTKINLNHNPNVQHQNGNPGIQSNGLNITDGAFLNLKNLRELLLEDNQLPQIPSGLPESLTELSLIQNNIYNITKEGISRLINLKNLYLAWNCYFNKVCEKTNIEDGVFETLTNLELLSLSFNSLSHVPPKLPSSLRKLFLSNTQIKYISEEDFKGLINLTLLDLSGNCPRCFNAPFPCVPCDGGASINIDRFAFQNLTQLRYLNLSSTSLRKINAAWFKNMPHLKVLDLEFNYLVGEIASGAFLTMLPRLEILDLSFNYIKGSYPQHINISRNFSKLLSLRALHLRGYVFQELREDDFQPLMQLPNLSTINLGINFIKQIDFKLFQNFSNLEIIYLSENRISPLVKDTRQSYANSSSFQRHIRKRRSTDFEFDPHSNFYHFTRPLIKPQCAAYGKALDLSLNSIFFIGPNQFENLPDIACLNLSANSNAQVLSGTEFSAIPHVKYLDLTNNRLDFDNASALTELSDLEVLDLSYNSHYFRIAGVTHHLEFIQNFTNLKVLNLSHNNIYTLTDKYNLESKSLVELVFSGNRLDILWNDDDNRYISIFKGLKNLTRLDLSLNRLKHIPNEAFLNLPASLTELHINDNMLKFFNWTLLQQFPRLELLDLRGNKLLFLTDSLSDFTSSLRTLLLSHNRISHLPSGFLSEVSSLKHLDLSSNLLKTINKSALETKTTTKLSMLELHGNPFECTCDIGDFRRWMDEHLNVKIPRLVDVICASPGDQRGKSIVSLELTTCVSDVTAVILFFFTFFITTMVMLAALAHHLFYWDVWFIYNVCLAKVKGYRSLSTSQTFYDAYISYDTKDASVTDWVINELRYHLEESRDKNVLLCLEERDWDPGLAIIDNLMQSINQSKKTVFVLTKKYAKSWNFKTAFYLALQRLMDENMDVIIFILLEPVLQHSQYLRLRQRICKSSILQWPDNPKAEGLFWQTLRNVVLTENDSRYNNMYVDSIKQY
Put plainly: Antagonist activity at TLR8 expressed in HEK293 cells co-transfected with NF-kappaB/sAP gene assessed as inhibition of CL075-induced NF-kappaB activation by reporter gene assay. In kind it is functional, cell-based.

Assay [2] deals with T3, Toll-like receptor 7 (Homo sapiens) (UniProt Q9NYK1).
T3 sequence (whole entry): T1 sequence (Q9NYK1 whole entry)
Nature of the assay: Antagonist activity at TLR7 expressed in HEK293 cells co-transfected with NF-kappaB/sAP gene assessed as inhibition of gardiquimod-induced NF-kappaB activation at 250 uM by reporter gene assay. In kind it is functional, cell-based. A digest of the protocol: as §1

The target of assay [3] is Toll-like receptor 8 (Homo sapiens) (UniProt Q9NR97). Nature of the assay: Antagonist activity at TLR8 expressed in HEK293 cells co-transfected with NF-kappaB/sAP gene assessed as inhibition of CL075-induced NF-kappaB activation at 250 uM by reporter gene assay.
In assay [4] the target is T1, Toll-like receptor 7. Nature of the assay: Antagonist activity at TLR7 expressed in HEK293 cells co-transfected with NF-kappaB/sAP gene assessed as inhibition of 250 ng/ml of gardiquimod-induced NF-kappaB activation by reporter gene assay.

Activity calls are given as the source filed them. No cut-off for these calls is given here.

For the molecule `CCNCc1nc2c3ccccc3ncc2n1C`, the IC50 at Toll-like receptor 7 [1] was determined as 30.4 µM.
Consider `OCCCn1c(-c2ccccc2)nc2c3ccccc3ncc21`, for which the concentration for half-maximal inhibition (IC50) at Toll-like receptor 8 worked out at 37.2 µM. The inhibition result in assay [2] was “inactive”.
Taken in the same sequence, the figures for `CC(C)(O)Cn1c(-c2ccccc2)nc2c3ccccc3ncc21` were 38.4 µM and “inactive”.
For `CCCCCCCCCc1nc2c3ccccc3ncc2n1C`, the IC50 at Toll-like receptor 7 [1] is 10.1 µM.
Take `CC(C)(O)Cn1c(C2CCCCC2)nc2c3ccccc3ncc21`: at Toll-like receptor 8, the half-maximal inhibitory concentration (IC50) worked out at 38.7 µM. The inhibition result in assay [2] was “inactive”.
For the molecule `C#CCn1c(C2CCCCC2)nc2c3ccccc3ncc21`, the IC50 at Toll-like receptor 7 [1] came out at 21.9 µM; at Toll-like receptor 8 it was 21.1 µM.
The matching figures for `COc1ccc(Cn2c(C3CCCCC3)nc3c4ccccc4ncc32)cc1`: 19.9 µM and 40 µM.
With `CCNCc1nc2c3ccccc3ncc2n1Cc1ccc(OC)cc1`, the IC50 on Toll-like receptor 7 [1] came to 28 µM; on Toll-like receptor 8, 59.6 µM.
For `CCCCCCCCCc1nc2c3ccccc3ncc2n1CCCO`, the IC50 at Toll-like receptor 8 came out at 4.81 µM. The inhibition entry in assay [2] was “inactive”.
Take `COc1ccc(Cn2c(-c3ccccc3)nc3c4ccccc4ncc32)cc1`: the inhibition result in assay [2] and in assay [3] was “inactive” in each case.
With `C#CCn1c(CNCC)nc2c3ccccc3ncc21`, the IC50 on Toll-like receptor 7 [1] worked out at 26.1 µM; at Toll-like receptor 8 it was 28.1 µM.
For the molecule `OCCCn1c(C2CCCCC2)nc2c3ccccc3ncc21`, the IC50 at Toll-like receptor 8 was found to be 20.3 µM. The inhibition result in assay [2] was “inactive”.
With `COc1ccc(Cn2c(-c3ccccc3)nc3c4ccccc4[n+](Cc4ccc(OC)cc4)cc32)cc1`, the IC50 was 2.79 µM at Toll-like receptor 7 [1], 4.55 µM at Toll-like receptor 8 and 0.82 µM on Toll-like receptor 7 [4].
As to `CCNCc1nc2c3ccccc3ncc2n1CCCO`, the inhibition entry in assay [2] and in assay [3] was “inactive” throughout.
Consider `CCNCc1nc2c3ccccc3[n+]([O-])cc2n1CC(C)(C)O`, for which, at Toll-like receptor 8, the IC50 stood at 46.5 µM. Besides, in assay [2], the inhibition result was “inactive”.
Regarding `Cn1c(C2CCCCC2)nc2c3ccccc3ncc21`, the results for the IC50 on Toll-like receptor 7 [1] and on Toll-like receptor 8 were 22 µM and 24.3 µM, respectively.
For the molecule `C#CCn1c(CCCCCCCCC)nc2c3ccccc3ncc21`, the IC50 worked out at 8.58 µM on Toll-like receptor 7 [1] and 10.1 µM on Toll-like receptor 8.
Consider `CCCCCCCCCc1nc2c3ccccc3ncc2n1Cc1ccc(OC)cc1`, for which the IC50 at Toll-like receptor 7 [1] turned out to be 19.4 µM.
Consider `C#CCn1c(-c2ccccc2)nc2c3ccccc3ncc21`, for which the IC50 amounted to 14.8 µM at Toll-like receptor 7 [1] and 13.7 µM at Toll-like receptor 8.
For the molecule `CCCCCCCCCc1nc2c3ccccc3ncc2n1CC(C)(C)O`, the IC50 at Toll-like receptor 7 [1] was found to be 14.4 µM.
With `Cn1c(-c2ccccc2)nc2c3ccccc3ncc21`, the IC50 on Toll-like receptor 7 [1] worked out at 21.6 µM; at Toll-like receptor 8, 25.8 µM.
Take `CCNCc1nc2c3ccccc3nc(NC(=O)c3ccccc3)c2n1CC(C)(C)O`: the IC50 at Toll-like receptor 8 stood at 21.2 µM. The inhibition entry in assay [2] was “inactive”.

The record behind these values is ChEMBL document CHEMBL1795244, “Preliminary evaluation of a 3H imidazoquinoline library as dual TLR7/TLR8 antagonists” (Bioorg Med Chem, 2011).
